Reference: ChEMBL document CHEMBL5034005, “Fragment-Derived Selective Inhibitors of Dual-Specificity Kinases DYRK1A and DYRK1B” (J Med Chem, 2021)

Assays:
[1] = molecular target: T1, Serine/threonine-protein kinase PAK 4 (Homo sapiens, UniProt O96013); assay: Inhibition of PAK4 (unknown origin) at 200 uM by ADP hunter plus assay
Target sequence in this assay (O96013 whole entry, looked up): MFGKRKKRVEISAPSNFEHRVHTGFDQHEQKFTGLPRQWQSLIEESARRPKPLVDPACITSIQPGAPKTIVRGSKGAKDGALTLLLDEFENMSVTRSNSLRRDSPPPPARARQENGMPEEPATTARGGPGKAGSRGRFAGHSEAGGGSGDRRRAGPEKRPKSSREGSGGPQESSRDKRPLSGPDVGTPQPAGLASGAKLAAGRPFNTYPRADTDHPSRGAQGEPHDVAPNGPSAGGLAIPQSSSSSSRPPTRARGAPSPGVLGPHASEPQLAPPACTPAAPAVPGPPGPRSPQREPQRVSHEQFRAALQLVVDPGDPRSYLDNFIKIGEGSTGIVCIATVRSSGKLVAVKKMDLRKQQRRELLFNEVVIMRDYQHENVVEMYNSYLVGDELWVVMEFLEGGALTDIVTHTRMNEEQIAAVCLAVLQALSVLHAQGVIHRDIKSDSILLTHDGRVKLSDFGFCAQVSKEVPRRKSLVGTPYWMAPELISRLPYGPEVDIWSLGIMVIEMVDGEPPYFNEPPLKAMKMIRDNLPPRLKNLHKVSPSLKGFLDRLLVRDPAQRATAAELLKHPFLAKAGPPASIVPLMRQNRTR

[2] = molecular target: T1, Serine/threonine-protein kinase PAK 4; assay: Inhibition of PAK4 (unknown origin) assessed as accumulation of ADP by ADP hunter plus assay
Procedure, shortened: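 Kinase/substrate mix added to compound, reaction started with ATP. Detection reagents added for 20 min at 30 °C, then stop reagent. Fluorescence read at Ex/Em 530/590 nm.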
Target sequence in this assay (O96013 whole entry): as the sequence (O96013 whole entry, looked up) above

[3] = molecular target: Dual specificity tyrosine-phosphorylation-regulated kinase 1B (Homo sapiens, UniProt Q9Y463); assay: Inhibition of DYRK1B (unknown origin) by TR FRET assay
Dual specificity tyrosine-phosphorylation-regulated kinase 1B, sequence (Q9Y463 whole entry): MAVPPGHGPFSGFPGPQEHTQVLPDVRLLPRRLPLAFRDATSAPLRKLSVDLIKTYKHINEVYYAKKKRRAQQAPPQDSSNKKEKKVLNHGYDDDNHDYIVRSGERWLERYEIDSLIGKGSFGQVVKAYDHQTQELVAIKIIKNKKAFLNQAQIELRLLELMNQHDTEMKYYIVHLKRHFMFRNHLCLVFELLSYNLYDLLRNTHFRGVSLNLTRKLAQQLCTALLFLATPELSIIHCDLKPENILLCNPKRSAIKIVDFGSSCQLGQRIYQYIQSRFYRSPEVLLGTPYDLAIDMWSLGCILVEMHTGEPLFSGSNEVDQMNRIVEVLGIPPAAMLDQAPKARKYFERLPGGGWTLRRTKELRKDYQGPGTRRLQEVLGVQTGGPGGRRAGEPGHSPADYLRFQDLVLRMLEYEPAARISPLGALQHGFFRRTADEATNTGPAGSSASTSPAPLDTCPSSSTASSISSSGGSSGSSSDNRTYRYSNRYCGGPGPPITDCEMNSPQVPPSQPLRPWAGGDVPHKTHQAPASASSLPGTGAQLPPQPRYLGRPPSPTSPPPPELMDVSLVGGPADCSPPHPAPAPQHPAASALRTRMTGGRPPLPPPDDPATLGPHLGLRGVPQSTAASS

[4] = molecular target: T2, Dual specificity tyrosine-phosphorylation-regulated kinase 2 (Homo sapiens, UniProt Q92630); assay: Inhibition of DYRK2 (unknown origin) by ADP hunter plus assay
T2 sequence (Q92630 whole entry): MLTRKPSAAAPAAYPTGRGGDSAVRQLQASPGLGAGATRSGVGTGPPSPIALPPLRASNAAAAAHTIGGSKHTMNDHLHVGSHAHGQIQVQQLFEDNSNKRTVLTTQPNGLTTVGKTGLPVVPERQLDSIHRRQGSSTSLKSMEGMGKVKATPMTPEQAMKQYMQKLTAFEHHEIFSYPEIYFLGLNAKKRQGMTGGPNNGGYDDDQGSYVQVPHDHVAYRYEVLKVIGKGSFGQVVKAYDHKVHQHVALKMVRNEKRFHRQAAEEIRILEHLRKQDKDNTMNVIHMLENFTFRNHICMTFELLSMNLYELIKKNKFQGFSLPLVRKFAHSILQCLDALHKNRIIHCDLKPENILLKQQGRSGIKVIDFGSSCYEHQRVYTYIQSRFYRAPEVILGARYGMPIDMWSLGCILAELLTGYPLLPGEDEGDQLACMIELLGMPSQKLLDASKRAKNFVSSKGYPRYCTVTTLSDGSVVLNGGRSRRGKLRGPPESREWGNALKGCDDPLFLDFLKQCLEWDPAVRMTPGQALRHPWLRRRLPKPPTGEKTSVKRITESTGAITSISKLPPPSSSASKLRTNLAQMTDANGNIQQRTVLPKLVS

[5] = molecular target: Cyclin-dependent kinase 9 (Homo sapiens, UniProt P50750); assay: Inhibition of CDK9 (unknown origin) by TR FRET assay
Cyclin-dependent kinase 9, sequence (P50750 whole entry): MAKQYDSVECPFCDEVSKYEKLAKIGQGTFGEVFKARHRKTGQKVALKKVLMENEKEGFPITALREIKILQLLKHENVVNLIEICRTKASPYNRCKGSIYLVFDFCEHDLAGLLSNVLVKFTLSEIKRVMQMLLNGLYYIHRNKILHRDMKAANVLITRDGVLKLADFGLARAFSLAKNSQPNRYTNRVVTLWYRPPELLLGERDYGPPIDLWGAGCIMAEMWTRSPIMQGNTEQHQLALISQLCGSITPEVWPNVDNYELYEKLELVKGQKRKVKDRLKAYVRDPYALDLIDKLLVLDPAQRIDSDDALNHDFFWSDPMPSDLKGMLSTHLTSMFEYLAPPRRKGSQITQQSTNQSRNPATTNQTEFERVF

[6] = molecular target: T2, Dual specificity tyrosine-phosphorylation-regulated kinase 2; assay: Inhibition of DYRK2 (unknown origin) by TR FRET assay
[7] = molecular target: Dual specificity protein kinase CLK1 (Homo sapiens, UniProt P49759); assay: Inhibition of CLK (unknown origin) by TR FRET assay
Dual specificity protein kinase CLK1, sequence (P49759 whole entry): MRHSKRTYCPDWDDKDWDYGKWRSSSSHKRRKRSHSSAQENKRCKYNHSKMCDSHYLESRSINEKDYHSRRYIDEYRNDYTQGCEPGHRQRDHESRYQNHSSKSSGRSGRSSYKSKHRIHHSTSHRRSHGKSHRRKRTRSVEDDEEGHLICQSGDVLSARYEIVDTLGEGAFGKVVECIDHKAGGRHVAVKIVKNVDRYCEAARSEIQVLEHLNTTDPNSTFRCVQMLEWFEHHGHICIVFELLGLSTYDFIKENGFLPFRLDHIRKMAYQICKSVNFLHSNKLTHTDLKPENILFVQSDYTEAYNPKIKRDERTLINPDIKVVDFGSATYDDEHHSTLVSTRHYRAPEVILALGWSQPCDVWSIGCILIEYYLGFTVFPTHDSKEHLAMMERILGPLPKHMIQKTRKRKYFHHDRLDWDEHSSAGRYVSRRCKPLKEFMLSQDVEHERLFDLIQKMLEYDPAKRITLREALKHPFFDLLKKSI

[8] = Metabolic stability in CD-1 mouse liver microsome preincubated for 10 mins by HPLC-MS/MS analysis; format: ADME; details: liver microsomes, read-out: Stability
Procedure, shortened: (§1)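 Pooled liver microsomes at 0.3 mg/mL final protein. Compound at 0.1 μM, in duplicate. Preincubated 10 min at 37 °C, then NADPH-generating system added and incubated in a 37 °C shaking water bath. Intrinsic clearance from half-life and protein concentration, scaled to hepatic blood clearance.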

[9] = Metabolic stability in Sprague-Dawley rat liver microsome preincubated for 10 mins by HPLC-MS/MS analysis; format: ADME; details: liver microsomes, read-out: Stability; procedure, shortened: as §1
hERG [10] = molecular target: T3, hERG (Homo sapiens, UniProt Q12809); assay: Inhibition of hERG at 1 uM relative to control
T3 sequence (Q12809 whole entry): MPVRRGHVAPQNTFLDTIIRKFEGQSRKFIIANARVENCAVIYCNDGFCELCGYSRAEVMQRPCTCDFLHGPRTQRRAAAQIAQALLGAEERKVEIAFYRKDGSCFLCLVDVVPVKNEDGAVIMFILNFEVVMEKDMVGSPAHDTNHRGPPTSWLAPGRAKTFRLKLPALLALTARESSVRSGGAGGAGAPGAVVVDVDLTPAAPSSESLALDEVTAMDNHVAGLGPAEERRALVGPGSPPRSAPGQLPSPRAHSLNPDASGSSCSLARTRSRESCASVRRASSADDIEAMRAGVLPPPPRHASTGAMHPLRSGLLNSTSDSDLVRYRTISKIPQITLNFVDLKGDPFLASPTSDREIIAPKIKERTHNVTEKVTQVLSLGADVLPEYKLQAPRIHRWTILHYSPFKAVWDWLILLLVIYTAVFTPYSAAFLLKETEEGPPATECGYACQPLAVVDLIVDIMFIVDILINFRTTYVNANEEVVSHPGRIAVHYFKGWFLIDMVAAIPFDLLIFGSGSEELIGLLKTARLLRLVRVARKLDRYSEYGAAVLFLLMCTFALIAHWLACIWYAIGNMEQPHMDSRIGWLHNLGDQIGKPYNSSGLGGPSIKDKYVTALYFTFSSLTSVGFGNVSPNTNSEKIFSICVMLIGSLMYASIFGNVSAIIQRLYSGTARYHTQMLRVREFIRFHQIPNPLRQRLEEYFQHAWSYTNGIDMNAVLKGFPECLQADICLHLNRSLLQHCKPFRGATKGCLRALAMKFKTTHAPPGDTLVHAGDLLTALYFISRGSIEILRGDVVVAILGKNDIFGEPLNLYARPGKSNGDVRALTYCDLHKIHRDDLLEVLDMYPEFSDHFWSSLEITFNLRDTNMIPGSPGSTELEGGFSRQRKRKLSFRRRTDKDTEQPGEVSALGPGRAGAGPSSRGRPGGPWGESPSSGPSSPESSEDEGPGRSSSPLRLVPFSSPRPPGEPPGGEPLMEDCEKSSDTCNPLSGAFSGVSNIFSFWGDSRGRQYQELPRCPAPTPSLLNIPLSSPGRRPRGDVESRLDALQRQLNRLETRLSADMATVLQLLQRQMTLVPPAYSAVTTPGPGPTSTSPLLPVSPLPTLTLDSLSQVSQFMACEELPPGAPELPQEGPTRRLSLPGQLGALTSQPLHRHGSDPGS

hERG [11] = molecular target: T3, hERG; assay: Inhibition of hERG at 3 uM relative to control
hERG [12] = molecular target: T3, hERG; assay: Inhibition of hERG at 10 uM relative to control
[13] = molecular target: T4, Dual specificity tyrosine-phosphorylation-regulated kinase 1A (Homo sapiens, UniProt Q13627); assay: Binding affinity to DYRK1A (unknown origin) assessed as inhibition constant by ADP hunter plus assay
[14] = molecular target: T4, Dual specificity tyrosine-phosphorylation-regulated kinase 1A; assay: Inhibition of DYRK1A (unknown origin) at 50 uM by ADP hunter plus assay

## Cn1c(Br)c(C#N)c2c(N)ncnc21
[1]
  inhibition: 55%
[2]
  IC50: > 200 µM

## Cc1nc(N)c2c(C#N)c(-c3cccnc3)[nH]c2n1
[2]
  IC50: > 50 µM

## CCn1c(-c2cccc(F)c2F)c(C#N)c2c(N)nc(C)nc21
[2]
  IC50: > 50 µM

## Cc1nc(NCc2c(F)cccc2F)c2c(-c3ccnc(N)n3)c[nH]c2n1
[3]
  IC50: 0.01 µM
[4]
  IC50: 0.05 µM
[5]
  IC50: > 10 µM
[6]
  IC50: 0.02 µM
[7]
  IC50: 0.02 µM
[8]
  CLint scaled: 100 mL/min/kg
[9]
  CLint scaled: 53 mL/min/kg
hERG [10]
  inhibition at 1 µM: 25%
hERG [11]
  inhibition at 3 µM: 42%
hERG [12]
  inhibition at 10 µM: 59%

## Cc1nc(N)c2c(C#N)c(-c3cccc(F)c3F)[nH]c2n1
[2]
  IC50: > 50 µM

## Cc1nc(-c2ccc3c(c2)OCO3)c2c(-c3ccnc(N)c3)c[nH]c2n1
[3]
  IC50: 0.01 µM
[4]
  IC50: > 10 µM
[5]
  IC50: > 10 µM
[6]
  IC50: 1.8 µM
[7]
  IC50: 0.04 µM
[8]
  CLint scaled: 89 mL/min/kg
[9]
  CLint scaled: 50 mL/min/kg
hERG [12]
  inhibition at 10 µM: 66%

## COc1nc(C)nc2[nH]cc(-c3ccc(F)cc3)c12
[13]
  Ki: 25 µM
[14]
  inhibition: 68%

## Cn1cc(-c2cc(C(=O)O)n[nH]2)cn1
[13]
  Ki: > 200 µM
[1]
  inhibition: 6%

## O=c1[nH]cnc2[nH]nc(-c3ccccc3)c12
[13]
  Ki: 2.3 µM
[1]
  inhibition: 46%
